Reference: ChEMBL document CHEMBL2440093, “Discovery of 2-aryl-8-hydroxy (or methoxy)-isoquinolin-1(2H)-ones as novel EGFR inhibitor by scaffold hopping” (Bioorg Med Chem, 2013)

How the values were obtained:
[1] = system: A549; assay: Antiproliferative activity against human A549 cells after 72 hrs by MTT assay; type: functional, cell-based; details: A549, 72 h
[2] = system: A-431; assay: Antiproliferative activity against human A431 cells after 72 hrs by MTT assay; type: functional, cell-based; details: A-431, 72 h
Method in brief: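 A431 cells seeded in 96-well plates and held 24 h at 37 °C before exposure, with cell numbers set so controls stay in exponential growth. Compounds at final 100.0, 10.0, 1.0 and 0.1 μM for 72 h. MTT (5 mg/ml in PBS) added for 4 h, formazan pelleted and dissolved in DMSO, OD 570 nm. Three experiments in triplicate; IC50 from inhibition ratios.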

[3] = target: Epidermal growth factor receptor (Homo sapiens, UniProt P00533); assay: Inhibition of EGFR in shed membrane vesicles of human A431 cells using poly-Glu-Tyr as substrate after 30 mins by ELISA; type: cell membranes, A-431
Epidermal growth factor receptor, sequence (P00533 whole entry): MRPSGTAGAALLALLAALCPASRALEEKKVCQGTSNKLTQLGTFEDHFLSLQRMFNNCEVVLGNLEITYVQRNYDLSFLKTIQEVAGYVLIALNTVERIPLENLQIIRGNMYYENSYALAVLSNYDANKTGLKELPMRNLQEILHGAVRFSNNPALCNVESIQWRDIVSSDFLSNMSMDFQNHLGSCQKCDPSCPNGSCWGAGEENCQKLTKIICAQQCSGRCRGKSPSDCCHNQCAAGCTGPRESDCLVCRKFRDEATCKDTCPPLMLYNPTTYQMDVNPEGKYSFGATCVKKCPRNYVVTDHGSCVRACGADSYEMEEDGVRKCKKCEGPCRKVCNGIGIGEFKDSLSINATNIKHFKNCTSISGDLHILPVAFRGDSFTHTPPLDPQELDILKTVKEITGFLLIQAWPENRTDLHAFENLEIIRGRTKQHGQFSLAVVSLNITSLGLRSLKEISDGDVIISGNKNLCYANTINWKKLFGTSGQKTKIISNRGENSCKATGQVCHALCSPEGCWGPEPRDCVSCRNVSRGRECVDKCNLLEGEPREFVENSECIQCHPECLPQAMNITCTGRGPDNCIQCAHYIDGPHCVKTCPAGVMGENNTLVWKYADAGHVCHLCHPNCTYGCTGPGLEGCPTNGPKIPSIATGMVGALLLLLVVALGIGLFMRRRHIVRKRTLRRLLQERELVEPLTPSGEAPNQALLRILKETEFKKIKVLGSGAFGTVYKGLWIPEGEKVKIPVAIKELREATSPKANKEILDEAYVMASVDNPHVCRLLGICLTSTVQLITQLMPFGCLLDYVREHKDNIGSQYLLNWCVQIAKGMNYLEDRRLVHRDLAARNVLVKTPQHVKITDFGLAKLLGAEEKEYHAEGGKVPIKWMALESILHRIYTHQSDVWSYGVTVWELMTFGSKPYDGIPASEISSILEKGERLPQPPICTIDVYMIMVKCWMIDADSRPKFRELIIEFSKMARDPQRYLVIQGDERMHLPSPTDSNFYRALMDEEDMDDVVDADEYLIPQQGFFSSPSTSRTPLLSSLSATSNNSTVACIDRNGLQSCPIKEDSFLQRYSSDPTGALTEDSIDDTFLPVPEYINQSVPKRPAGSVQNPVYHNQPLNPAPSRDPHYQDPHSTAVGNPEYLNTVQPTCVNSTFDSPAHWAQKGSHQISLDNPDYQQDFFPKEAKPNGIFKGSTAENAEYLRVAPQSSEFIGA

Row | Compound | IC50 [1] [µM] | IC50 [2] [µM] | IC50 [3] [nM]
1 | COc1cc(OC)c2c(=O)n(-c3ccccc3)ccc2c1 | 44.5 | 5.35 | –
2 | C#Cc1cccc(-n2ccc3cc(OC)cc(OC)c3c2=O)c1 | 25.2 | 7.13 | 3510
3 | COc1cc(OC)c2c(=O)n(-c3ccc(F)c(Cl)c3)ccc2c1 | 17.8 | 3.95 | 5490
4 | COc1cc(OC)c2c(=O)n(-c3cccc(F)c3)ccc2c1 | 15.2 | 4.17 | –
5 | COc1cc(OC)c2c(=O)n(-c3ccc(F)c(F)c3)ccc2c1 | – | 3.79 | –
6 | COc1cc(OC)c2c(=O)n(-c3cccc(C(F)(F)F)c3)ccc2c1 | 23.3 | 14.8 | –
7 | COc1cc(OC)c2c(=O)n(-c3cccc(C(=O)N4CCCCC4)c3)ccc2c1 | 18.6 | 15.3 | 2120
8 | COc1cc(OC)c2c(=O)n(-c3cccc(C(N)=O)c3)ccc2c1 | 31.3 | 28.2 | –
9 | COc1cc(OC)c2c(=O)n(Cc3ccccc3)ccc2c1 | – | 3.88 | –
10 | C#Cc1cccc(-n2ccc3cc(OC)cc(O)c3c2=O)c1 | 15.9 | 4.44 | 3060
11 | COc1cc(O)c2c(=O)n(-c3ccccc3)ccc2c1 | 27.9 | – | –
12 | COc1cc(O)c2c(=O)n(-c3cccc(C(=O)N4CCCCC4)c3)ccc2c1 | 14.2 | 2.25 | 1380
13 | COc1cc(O)c2c(=O)n(-c3cccc(C(N)=O)c3)ccc2c1 | 24.8 | 15.2 | –
14 | COc1cc(O)c2c(=O)n(Cc3ccccc3)ccc2c1 | – | 8.29 | –
15 | COc1cc2c(c(OC)c1)C(=O)N(c1cccc(C(=O)N3CCCCC3)c1)CC2 | 23.4 | 10.8 | 1230
16 | COc1cc(O)c2c(c1)CCN(c1cccc(C(=O)N3CCCCC3)c1)C2=O | 13.2 | 5.32 | 1180
17 | C=CC(=O)Nc1c(OC)cc(OC)c2c(=O)n(-c3cccc(C(=O)N4CCCCC4)c3)ccc12 | 14.7 | – | –
18 | C=CC(=O)Nc1c(OC)cc(O)c2c(=O)n(-c3cccc(C(=O)N4CCCCC4)c3)ccc12 | 14.7 | 5.3 | –
19 | COc1cc(O)c2c(=O)n(-c3cccc(C(=O)N4CCCCC4)c3)ccc2c1NC(=O)Nc1ccc(C(=O)N2CCN(C)CC2)cc1 | > 100 | 19.5 | –
20 | COc1cc(O)c2c(=O)n(-c3cccc(C(=O)N4CCCCC4)c3)ccc2c1NC(=O)CCN1CCOCC1 | 13.1 | 11.4 | –
